# Measurements published in ChEMBL document CHEMBL2176978, “Fragment-based discovery of bromodomain inhibitors part 2: optimization of phenylisoxazole sulfonamides” (J Med Chem, 2012).
# Columns and labels:
# [1] = target: T1, Bromodomain-containing protein 1 (Homo sapiens) (UniProt O95696); experiment: Inhibition of His6FLAG-tagged BRD1 expressed in Escherichia coli assessed as change in melting temperature at 100 uM by thermal shift assay
# T1 sequence (whole entry): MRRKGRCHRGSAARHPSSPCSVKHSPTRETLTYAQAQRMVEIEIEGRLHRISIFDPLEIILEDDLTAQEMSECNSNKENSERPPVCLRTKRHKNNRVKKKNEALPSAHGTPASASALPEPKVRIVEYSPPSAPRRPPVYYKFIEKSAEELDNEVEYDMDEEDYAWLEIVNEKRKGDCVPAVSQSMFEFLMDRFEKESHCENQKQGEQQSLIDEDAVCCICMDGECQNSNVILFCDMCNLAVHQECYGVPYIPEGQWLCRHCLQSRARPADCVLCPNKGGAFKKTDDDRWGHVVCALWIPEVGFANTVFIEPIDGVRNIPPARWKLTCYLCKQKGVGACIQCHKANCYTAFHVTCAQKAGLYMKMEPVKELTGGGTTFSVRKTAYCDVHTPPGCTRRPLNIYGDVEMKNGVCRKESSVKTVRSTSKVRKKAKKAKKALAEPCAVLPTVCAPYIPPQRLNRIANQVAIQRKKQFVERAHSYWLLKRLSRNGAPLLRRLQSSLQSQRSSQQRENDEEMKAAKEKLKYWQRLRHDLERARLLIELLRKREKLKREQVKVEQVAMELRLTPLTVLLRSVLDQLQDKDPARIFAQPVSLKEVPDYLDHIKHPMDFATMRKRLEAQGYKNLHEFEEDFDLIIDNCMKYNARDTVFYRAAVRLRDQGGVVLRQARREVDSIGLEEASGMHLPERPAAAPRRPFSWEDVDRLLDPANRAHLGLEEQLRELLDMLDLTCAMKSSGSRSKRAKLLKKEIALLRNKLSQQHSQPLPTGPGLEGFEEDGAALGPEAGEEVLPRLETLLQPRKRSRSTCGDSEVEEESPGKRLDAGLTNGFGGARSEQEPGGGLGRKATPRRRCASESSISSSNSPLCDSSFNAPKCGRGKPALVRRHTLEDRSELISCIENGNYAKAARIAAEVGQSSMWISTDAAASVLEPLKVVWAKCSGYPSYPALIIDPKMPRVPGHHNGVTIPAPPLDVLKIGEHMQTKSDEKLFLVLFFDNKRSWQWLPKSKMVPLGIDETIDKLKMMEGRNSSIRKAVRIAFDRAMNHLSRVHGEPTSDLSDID
# Outline: (§1)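 Thermal melt: protein heated with or without 100 μM compound, at least duplicate; Sypro orange at 1:1000 in PBS with 10% glycerol; ramp 1 °C/min, fluorescence read every 0.5 °C; ΔTm reported.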
# [2] = target: T2, ATPase family AAA domain-containing protein 2B (Homo sapiens) (UniProt Q9ULI0); experiment: Inhibition of His6FLAG-tagged ATD2B expressed in Escherichia coli assessed as change in melting temperature at 100 uM by thermal shift assay; outline: as §1
# T2 sequence (whole entry): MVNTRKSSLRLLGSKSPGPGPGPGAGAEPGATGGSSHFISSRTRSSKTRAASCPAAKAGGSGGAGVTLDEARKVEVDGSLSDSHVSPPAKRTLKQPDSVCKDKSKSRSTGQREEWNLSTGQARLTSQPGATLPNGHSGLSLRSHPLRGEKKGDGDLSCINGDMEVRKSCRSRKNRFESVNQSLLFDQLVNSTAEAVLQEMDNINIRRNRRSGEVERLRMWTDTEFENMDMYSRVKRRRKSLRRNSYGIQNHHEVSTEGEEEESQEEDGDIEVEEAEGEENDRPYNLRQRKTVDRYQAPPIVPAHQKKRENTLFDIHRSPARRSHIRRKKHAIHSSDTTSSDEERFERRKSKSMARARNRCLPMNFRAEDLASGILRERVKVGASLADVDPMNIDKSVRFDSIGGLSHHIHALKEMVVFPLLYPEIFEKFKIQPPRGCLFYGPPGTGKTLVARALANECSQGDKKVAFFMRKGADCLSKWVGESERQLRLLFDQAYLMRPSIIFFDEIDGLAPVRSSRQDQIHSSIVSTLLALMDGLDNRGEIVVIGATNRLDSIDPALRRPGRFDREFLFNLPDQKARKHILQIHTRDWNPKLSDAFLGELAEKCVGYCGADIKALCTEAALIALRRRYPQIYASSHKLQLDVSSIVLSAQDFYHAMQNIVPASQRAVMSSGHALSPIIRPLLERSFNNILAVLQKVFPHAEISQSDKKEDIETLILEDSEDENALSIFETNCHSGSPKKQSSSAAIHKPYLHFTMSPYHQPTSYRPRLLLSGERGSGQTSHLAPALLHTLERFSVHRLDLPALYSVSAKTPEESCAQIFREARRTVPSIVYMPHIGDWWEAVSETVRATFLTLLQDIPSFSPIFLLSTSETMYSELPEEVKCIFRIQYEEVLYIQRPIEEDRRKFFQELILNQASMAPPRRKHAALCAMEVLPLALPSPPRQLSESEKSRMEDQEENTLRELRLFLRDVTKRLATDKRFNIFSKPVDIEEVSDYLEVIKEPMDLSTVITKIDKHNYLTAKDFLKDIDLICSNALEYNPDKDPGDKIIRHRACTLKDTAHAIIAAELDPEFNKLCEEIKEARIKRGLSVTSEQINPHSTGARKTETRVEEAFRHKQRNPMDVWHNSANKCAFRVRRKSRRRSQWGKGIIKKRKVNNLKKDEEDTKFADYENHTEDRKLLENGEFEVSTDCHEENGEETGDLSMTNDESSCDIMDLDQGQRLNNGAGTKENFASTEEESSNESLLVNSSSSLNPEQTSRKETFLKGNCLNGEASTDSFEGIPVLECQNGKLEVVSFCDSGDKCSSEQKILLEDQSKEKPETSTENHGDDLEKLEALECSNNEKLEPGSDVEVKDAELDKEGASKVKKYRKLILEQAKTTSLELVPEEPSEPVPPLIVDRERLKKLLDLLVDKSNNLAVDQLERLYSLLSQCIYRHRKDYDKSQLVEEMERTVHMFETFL
# [3] = target: Bromodomain-containing protein 3 (Homo sapiens, UniProt Q15059); experiment: Inhibition of His6FLAG-tagged BRD3-BD12 expressed in Escherichia coli assessed as change in melting temperature at 100 uM by thermal shift assay; outline: as §1
# Bromodomain-containing protein 3, sequence (Q15059 2-726 limits assumed): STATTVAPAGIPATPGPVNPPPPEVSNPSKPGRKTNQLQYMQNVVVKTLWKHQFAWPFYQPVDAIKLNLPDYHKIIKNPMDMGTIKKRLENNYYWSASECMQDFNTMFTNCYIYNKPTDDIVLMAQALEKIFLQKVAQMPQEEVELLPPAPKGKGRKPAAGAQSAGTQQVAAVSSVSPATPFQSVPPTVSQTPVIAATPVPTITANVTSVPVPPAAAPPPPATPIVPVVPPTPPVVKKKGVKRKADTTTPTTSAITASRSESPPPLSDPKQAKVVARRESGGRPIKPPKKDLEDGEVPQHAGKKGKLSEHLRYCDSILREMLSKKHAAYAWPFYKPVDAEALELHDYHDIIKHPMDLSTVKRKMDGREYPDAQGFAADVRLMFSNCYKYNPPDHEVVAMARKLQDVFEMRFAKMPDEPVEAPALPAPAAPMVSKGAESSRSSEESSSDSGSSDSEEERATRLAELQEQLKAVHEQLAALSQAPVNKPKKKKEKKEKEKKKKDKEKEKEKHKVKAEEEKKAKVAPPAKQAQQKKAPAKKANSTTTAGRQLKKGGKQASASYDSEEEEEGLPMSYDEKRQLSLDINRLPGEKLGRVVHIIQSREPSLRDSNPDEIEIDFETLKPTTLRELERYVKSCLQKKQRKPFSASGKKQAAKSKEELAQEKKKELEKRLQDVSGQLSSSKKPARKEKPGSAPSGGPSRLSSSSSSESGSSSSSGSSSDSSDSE
# [4] = target: Bromodomain adjacent to zinc finger domain protein 2B (Homo sapiens) (UniProt Q9UIF8); experiment: Inhibition of His6FLAG-tagged BAZ2B expressed in Escherichia coli assessed as change in melting temperature at 100 uM by thermal shift assay; outline: as §1
# Bromodomain adjacent to zinc finger domain protein 2B (Homo sapiens), sequence (Q9UIF8 whole entry, the tested form may be a part): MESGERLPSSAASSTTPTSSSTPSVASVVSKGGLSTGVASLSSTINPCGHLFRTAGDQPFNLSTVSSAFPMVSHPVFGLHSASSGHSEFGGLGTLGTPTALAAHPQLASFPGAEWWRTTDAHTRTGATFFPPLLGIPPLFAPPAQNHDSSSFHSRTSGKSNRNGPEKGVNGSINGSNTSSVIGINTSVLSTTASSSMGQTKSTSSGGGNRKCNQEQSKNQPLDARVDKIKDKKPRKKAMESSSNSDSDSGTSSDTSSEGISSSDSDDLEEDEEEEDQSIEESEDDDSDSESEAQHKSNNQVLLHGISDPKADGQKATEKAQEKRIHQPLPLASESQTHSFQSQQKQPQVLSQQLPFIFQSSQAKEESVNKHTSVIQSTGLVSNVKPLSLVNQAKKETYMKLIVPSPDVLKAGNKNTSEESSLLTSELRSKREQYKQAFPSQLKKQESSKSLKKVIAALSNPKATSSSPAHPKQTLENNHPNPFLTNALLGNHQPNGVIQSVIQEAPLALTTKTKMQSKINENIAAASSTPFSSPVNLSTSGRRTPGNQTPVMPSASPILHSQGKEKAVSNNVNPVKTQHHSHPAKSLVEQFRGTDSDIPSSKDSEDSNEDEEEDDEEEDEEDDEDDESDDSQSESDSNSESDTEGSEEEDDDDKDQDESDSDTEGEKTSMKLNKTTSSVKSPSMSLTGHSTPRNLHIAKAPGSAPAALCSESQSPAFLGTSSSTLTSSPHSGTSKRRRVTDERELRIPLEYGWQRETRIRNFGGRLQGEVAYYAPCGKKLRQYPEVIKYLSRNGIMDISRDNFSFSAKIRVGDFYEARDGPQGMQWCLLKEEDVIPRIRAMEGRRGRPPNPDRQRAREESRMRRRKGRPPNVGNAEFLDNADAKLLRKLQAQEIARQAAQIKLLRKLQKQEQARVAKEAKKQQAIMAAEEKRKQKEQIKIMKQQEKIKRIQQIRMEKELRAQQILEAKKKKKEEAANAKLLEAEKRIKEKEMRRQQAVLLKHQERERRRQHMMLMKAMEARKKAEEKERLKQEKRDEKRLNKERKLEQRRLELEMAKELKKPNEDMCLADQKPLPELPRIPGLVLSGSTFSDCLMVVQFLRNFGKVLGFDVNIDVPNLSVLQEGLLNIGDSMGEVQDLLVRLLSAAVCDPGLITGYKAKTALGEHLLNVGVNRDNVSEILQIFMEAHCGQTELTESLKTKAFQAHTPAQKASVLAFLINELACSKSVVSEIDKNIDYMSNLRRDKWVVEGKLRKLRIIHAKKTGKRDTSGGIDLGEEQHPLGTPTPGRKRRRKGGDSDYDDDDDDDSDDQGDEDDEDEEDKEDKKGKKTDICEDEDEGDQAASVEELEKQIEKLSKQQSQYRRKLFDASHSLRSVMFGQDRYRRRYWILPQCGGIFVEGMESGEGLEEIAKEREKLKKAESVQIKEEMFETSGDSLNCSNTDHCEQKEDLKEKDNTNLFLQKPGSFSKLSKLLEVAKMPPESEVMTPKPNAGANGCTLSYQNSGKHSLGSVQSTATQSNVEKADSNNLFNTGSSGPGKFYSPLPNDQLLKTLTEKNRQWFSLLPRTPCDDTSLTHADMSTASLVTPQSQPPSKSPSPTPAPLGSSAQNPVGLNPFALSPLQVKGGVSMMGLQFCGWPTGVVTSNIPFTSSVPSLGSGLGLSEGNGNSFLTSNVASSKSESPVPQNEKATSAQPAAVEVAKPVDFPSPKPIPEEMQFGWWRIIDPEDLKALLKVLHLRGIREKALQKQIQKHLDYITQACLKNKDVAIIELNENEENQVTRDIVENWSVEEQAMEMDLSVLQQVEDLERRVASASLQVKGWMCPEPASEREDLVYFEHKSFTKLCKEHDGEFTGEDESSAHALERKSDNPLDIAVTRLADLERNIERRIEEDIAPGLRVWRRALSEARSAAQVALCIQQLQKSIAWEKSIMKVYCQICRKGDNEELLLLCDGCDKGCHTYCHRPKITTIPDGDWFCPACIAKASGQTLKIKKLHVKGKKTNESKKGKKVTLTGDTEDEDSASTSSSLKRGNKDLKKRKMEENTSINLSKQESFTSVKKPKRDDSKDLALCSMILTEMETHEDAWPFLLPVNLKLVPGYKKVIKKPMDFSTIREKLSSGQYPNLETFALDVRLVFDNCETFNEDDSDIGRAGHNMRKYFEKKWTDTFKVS
# [5] = target: Bromodomain-containing protein 4 (Homo sapiens, UniProt O60885); experiment: Inhibition of His6FLAG-tagged BRD4-BD1 expressed in Escherichia coli assessed as change in melting temperature at 100 uM by thermal shift assay; outline: as §1
# [6] = target: Bromodomain-containing protein 2 (Homo sapiens, UniProt P25440); experiment: Inhibition of His6FLAG-tagged BRD2-BD1 expressed in Escherichia coli assessed as change in melting temperature at 100 uM by thermal shift assay; outline: as §1
# Bromodomain-containing protein 2, sequence (P25440 whole entry, looked up): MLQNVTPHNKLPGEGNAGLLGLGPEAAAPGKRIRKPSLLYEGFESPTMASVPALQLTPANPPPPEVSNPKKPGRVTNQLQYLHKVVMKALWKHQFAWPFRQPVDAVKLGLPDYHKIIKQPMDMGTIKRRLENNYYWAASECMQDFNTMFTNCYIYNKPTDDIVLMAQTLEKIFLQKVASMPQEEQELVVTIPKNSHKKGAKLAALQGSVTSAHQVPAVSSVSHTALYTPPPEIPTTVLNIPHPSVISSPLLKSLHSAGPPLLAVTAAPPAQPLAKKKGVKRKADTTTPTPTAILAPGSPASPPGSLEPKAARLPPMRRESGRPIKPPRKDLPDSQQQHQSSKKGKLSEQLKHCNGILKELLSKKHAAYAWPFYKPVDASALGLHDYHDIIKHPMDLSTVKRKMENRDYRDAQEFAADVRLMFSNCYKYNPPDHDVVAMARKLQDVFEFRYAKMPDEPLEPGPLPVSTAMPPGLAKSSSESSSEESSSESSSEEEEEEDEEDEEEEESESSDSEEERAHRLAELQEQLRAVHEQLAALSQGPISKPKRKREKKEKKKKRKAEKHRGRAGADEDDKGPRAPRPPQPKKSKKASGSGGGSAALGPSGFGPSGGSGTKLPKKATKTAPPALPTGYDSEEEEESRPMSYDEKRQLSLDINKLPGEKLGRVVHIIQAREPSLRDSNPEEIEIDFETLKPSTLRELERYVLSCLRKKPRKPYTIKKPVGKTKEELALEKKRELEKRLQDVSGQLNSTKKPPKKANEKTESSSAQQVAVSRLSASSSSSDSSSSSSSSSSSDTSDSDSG
Structure (SMILES),ΔTm [1] [°C],ΔTm [2] [°C],ΔTm [3] [°C],ΔTm [4] [°C],ΔTm [5] [°C],ΔTm [6] [°C]
Cc1ccc(-c2c(C)noc2C)cc1S(=O)(=O)NC1CCCC1,< 1,< 1,2,< 1,2,1
Cc1noc(C)c1-c1ccc(OCCCN2CCOCC2)c(S(=O)(=O)NC2CCCC2)c1,< 1,< 1,2,< 1,2,1
